Only some compounds are listed: those with a hit (about 1.7% of all), similar ones and a draw of the others.
Arr AP2 block: human beta-arrestin and AP2 interaction inhibition | 0.31% of 340,000 active | AID 504490 | FITC-arrestin peptide / GST-AP2 beads, flow cytometry; AP2 beta2 appendage carries R879A mutation | inhibition, % at 10 µM;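 active = inhibition above a set limit, near 3 SD of compounds lacking own fluorescence, cut at about 54% in these data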
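System: GST-tagged AP2 beta2-adaptin appendage (R879A) on 4 µm glutathione beads / Reagent: FITC-arrestin peptide, 50 nM / Detection: HyperCyt-sampled flow cytometry, FL1 channel, ex 488/em 535 nm / Timing: 12 min plus 1 h, RT / Buffer or medium: PBS plus Tween 20 (0.05%) and BSA (0.1%)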
Neddyl block: blocks human cullin neddylation; P61081+Q13564; 0.58% of 360,000 active; inhibition, % at 25 µM; TR-FRET cullin neddylation, biochemical; in the data active = inhibition above about 36%
Efflux pump mplx: inhibitors of Candida antifungal efflux pumps expressed in yeast. inhibition, % at 10 µM. S. cerevisiae Candida pump triplex, Nile Red efflux. 0.44% of 330,000 active;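 active = plate passing quality check with inhibition over a set limit, or well fluorescence over plate mean plus 4 SD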;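 also: Nile Red retained in pooled yeast measured as flow cytometry median fluorescence; higher means more Nile Red kept so more efflux inhibition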
Pemphigus Ab inh: human desmoglein-3 autoantibody binding inhibition. P32926. DSG3-coupled beads, scFv-anti-DSG3-GFP binding, flow cytometry; hits give low values. binding (percent of control), % at 10 µM. 0.48% of 310,000 active. AID 588358;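 active = binding more than 3 SD below its plate's average and above zero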;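 also: hits lower antibody fragment binding to DSG3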
Target sequence (P32926 whole entry, looked up, the tested form may be a part): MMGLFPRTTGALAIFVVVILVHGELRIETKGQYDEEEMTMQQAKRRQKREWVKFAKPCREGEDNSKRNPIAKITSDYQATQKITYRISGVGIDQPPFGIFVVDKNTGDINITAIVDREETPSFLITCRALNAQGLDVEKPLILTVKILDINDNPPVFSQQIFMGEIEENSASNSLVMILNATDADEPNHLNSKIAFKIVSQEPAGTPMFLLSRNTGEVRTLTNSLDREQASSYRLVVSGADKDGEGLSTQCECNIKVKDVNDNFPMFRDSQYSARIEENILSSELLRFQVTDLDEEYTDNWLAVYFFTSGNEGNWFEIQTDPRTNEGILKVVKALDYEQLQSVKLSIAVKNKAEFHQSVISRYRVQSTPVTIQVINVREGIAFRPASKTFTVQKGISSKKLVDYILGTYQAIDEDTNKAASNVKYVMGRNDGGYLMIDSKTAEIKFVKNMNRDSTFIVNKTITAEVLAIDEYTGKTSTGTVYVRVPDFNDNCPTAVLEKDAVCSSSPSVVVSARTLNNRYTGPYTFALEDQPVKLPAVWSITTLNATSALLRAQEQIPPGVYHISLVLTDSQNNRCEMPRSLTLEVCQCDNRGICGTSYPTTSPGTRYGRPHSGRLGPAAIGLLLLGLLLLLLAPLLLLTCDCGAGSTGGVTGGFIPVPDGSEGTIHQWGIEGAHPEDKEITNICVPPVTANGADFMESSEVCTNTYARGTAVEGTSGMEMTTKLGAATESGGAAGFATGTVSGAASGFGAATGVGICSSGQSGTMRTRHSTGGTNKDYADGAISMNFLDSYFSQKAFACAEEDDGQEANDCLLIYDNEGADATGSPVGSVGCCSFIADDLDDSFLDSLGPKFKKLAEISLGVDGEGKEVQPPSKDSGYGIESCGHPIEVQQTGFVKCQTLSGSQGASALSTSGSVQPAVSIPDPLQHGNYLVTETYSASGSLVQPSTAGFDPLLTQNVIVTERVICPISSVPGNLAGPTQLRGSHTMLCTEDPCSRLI
Hits are given with their value; 0 = inactive; - = no result shown; ! = not confirmed by another sample.

SMILES | Arr AP2 block | Neddyl block | Efflux pump mplx | Pemphigus Ab inh
COc1ccc(OC)c(-c2cc(C(=O)Nc3c(C)nn(Cc4ccc(Cl)cc4)c3C)no2)c1 | 0 | 0 | 0 | 0
CC(C)N(C(=O)CO/N=C/c1cccc([N+](=O)[O-])c1)C(C)C | 0 | 0 | 0 | 0
Cc1c([N+](=O)[O-])cc(C(=O)Nc2ccc(NC(=O)c3ccco3)cc2)cc1[N+](=O)[O-] | 0 | 0 | 0 | 96
Nc1ccc2nc(SCc3ccccc3F)sc2c1 | 0 | 0 | 0 | 0
COc1ccc(NC(=O)c2ccc(CNc3c(NC4CCCCC4)c(=O)c3=O)cc2)c(OC)c1 | 0 | 0 | 0 | -2.5!
COc1ccc(N=C2S/C(=C\c3ccc(OCC(=O)O)cc3)C(=O)N2CCc2c[nH]c3ccccc23)cc1 | 0 | 0 | - | 46
NC(=S)N/N=C/c1ccc(C23CC4CC(CC(C4)C2)C3)cc1 | - | - | 0.6 | -
CCN1CCc2c(sc(NC(=O)c3ccc4ccccc4c3)c2C(N)=O)C1 | 0 | 41 | 0 | -
Cc1cc(C)nc(NC(=O)CSc2nc3ccccc3s2)n1 | 0 | 0 | 0 | 0
Cc1nc(N2CCN(c3ccccn3)CC2)c2c(C)c(C(=O)N3CCN(c4ccc(F)cc4)CC3)sc2n1 | 0 | 0 | 0.5 | 0
CCc1nnc(NC(=O)CSc2nncc(=O)n2N)s1 | 0 | 0 | 0 | 85
CN(C)CCCNCCCNC(=O)/C(=N\O)c1ccccc1 | 0 | 0 | 0 | -
O=C(NCc1ccccc1)C1CCCN(c2cnccn2)C1 (centres undefined) | 0 | 0 | 0 | 0
O=c1[nH]c2cccnc2n1-c1cccc([N+](=O)[O-])c1 | - | - | 0 | -
CC(=O)Nc1ccc(NC(=O)CSc2ccc(-c3ccc4c(c3)OCO4)nn2)cc1 | 0 | 0 | 0 | 60
O=C(O)c1ccccc1-c1ccc(/C=c2\sc3nc4cc(Br)cnc4n3c2=O)o1 | 0 | 0 | 0 | 43
CCn1c(=O)c2cc(C(=O)N3CCOCC3)sc2c2ccccc21 | 0 | 48 | 0 | 0
OC(c1ccccc1)(c1nc(-c2cccc(C(F)(F)F)c2)cs1)C(F)(F)F (centres undefined) | - | 0 | - | -
CCSc1nnc(NC(=O)CSc2nncc(=O)n2N)s1 | 0 | 0 | 0 | 0
COc1ccc2c(c1)c1nc3ccccc3nc1n2Cc1ccc(OC)c(OC)c1 | 0 | 0 | 0 | -
CCN(CC)c1ccc(/C=N/NC(=O)C(O)c2ccccc2)cc1 (centres undefined) | 0 | 54.7 | 0 | 0
Cc1ccccc1-n1nc2c(c1NC(=O)c1ccc(Br)o1)CSC2 | 0 | 0 | 0 | 87
COc1ccc(CN(C)C(=O)COc2cccc(-n3cnnn3)c2)cc1OC | 0 | 0 | 0 | -
CN(C)c1nc(F)c(F)c(S(=O)(=O)c2ccccc2)c1F | 0 | 0 | 0 | 0
COc1cccc(/C=N/NC(=O)C(c2ccncc2)N2CCOCC2)c1 (centres undefined) | 0 | 0 | 0 | 0
SMILES | Arr AP2 block | Neddyl block | Efflux pump mplx | Pemphigus Ab inh
O=C(CSC1=Nc2ccccc2C2CC=NN12)Nc1ccc(F)cc1Cl (centres undefined) | 0 | 0 | 0 | 30
CSc1nc2ccc(NC(=O)c3cccs3)cc2s1 | 0 | 0 | 0 | 28
O=C(NC1CCCC1)C(c1cccnc1)N(Cc1ccccc1)C(=O)c1csnn1 (centres undefined) | 0 | 0 | 0 | 0
CN(CC(=O)Nc1ccccc1Cl)C(=O)COC(=O)c1ccc(-c2ccc(O)cc2)cc1 | 0 | 31 | 0 | 0
Cc1ccc(-c2ccc(C(=O)NCc3ccccc3)o2)c2ccccc12 | 0 | - | - | 0
CCn1c(SCC(=O)Nc2cc(NC(C)=O)ccc2OC)nnc1-c1ccccn1 | 0 | 0 | 0 | 0
Cc1cc(NC(=O)COC(=O)C(C)Oc2ccc(Cl)cc2Cl)no1 (centres undefined) | 0 | 0 | 0 | 0
Cc1ccc2c(c1C)NC(C(=O)O)C1CC=CC21 (centres undefined) | 0 | 0 | 0 | 35
O=C(O)c1ccc(N/N=C/c2cc3cc4c(cc3nc2Cl)OCCO4)cc1 | 0 | 37 | 0 | 0
COc1ccc(-c2cc(C(=O)N3CC(C)CC(C)C3)c3ccccc3n2)cc1OC (centres undefined) | 0 | 57 | 0 | 0
COC(=O)c1ccc(C(=O)NC2CCCc3c2cnn3-c2cc(F)cc(F)c2)nc1 (centres undefined) | 0 | 0 | 0 | 0
CCCc1cc2c(=O)c(-c3ccccn3)coc2cc1OC | 0 | 0 | 0 | 0
CC(C)NC(=O)c1ccc2c3n(nc2c1)-c1ccccc1CO3 | 0 | 0 | 0 | 0
Cn1nc(CC(=O)Nc2ccc(N3CCN(C(=O)OC(C)(C)C)CC3)cc2)c2ccccc2c1=O | 0 | 0 | 0 | 86
N#CC(C(=O)NCCc1ccccc1)c1nc2ccccc2nc1N1CCCCC1 (centres undefined) | 0 | 0 | 0 | 0
CC(=O)Nc1ccc(CN(C)c2c(C)nc3ccc(C(=O)N4CCN(c5ccccc5)CC4)cn23)cc1 | - | 0 | - | -
CSc1ncc(-c2ccc(Cl)cc2)[nH]1 | 0 | 0 | 0 | 0
O=C(COC(=O)c1ccc(S(=O)(=O)N2CCCC2)cc1)NCc1ccc(Cl)cc1 | 0 | 0 | 0 | 71
Cc1c(N=C2NN=C(c3c[nH]c4ccccc34)CS2)c(=O)n(-c2ccccc2)n1C | 0 | 0 | 0 | 85
CC1(C)Oc2cc3oc(=O)ccc3cc2C[C@@H]1O | 0 | 52 | 0 | 0
Cc1cc(C)cc(N(C(=O)C(F)(F)F)C(C(=O)NC2CCCCC2)c2cccs2)c1 (centres undefined) | 0 | 0 | 0 | 0
Cc1ccc(C)c(OCCC(=O)N(C)CC(=O)Nc2c(C)cccc2C)c1 | 0 | 0 | 0 | -
O=C(NCC1CCCO1)c1nc(Cn2ccc([N+](=O)[O-])n2)no1 (centres undefined) | 0 | 0 | 0 | -
Cc1ccc(CSc2nnc(-c3cccc4ccccc34)o2)cc1 | 0 | 33.9 | 0 | 0
COc1ccc(C2/C=C\CC(NC(=O)OCC3c4ccccc4-c4ccccc43)CC(=O)N2Cc2ccccc2F)cc1 (centres undefined) | 0 | 0 | 0 | 83
SMILES | Arr AP2 block | Neddyl block | Efflux pump mplx | Pemphigus Ab inh
COc1cccc(-n2c(=O)c3sccc3n(CC(=O)NCC3CCCO3)c2=O)c1 (centres undefined) | 0 | 0 | 0 | 0
Cc1cc(C)c2c(NC(=S)NC(=O)c3ccccc3)nn(C)c2n1 | 0 | 0 | 0 | 0
COc1ccc(C(=O)Oc2ccc3c(c2)OCO3)cc1OC | 0 | 0 | 0 | 21
OCC[C@@H]1C[C@H](O)[C@@H](O)[C@]2(CCCc3ccccc3O2)O1 | 0 | 0 | 0 | 0
Nc1c(C(=O)Nc2ccc(Cl)cc2)oc2ccccc12 | 0 | 44.2 | 0 | 0
COc1ccccc1/C=N/NC(=O)c1ccc(CN2C(=O)c3cccc4cccc2c34)cc1 | 0 | - | 0 | 65
COc1ccc([N+](=O)[O-])cc1NC(=O)Cn1ccc(C(F)(F)F)n1 | 0 | 0 | 0 | 0
CCOc1ccc(/C=C/C2=Cc3c(sc(NC(=O)CSc4n[nH]c(N)n4)c3C#N)C(C)(C)C2)cc1 | 0 | 0 | 0 | 81

Source: PubChem
